# Screening data from PubChem.
# This is one part of a sample in which hits are shown more often than they occur.
# IDH1 mut inh: blocks human IDH1 R132H reductase activity. diaphorase/resazurin fluorescence, 60 min. actives 0.18% (n = 70,000). O75874. inhibition, % at 10 µM; in the data active = inhibition above about 34%; inconclusive = no clear call, values can overlap the other calls; inactive = below about 11%;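 note: 0% = DMSO and 100% = no enzyme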
# Target sequence (O75874 whole entry R132H): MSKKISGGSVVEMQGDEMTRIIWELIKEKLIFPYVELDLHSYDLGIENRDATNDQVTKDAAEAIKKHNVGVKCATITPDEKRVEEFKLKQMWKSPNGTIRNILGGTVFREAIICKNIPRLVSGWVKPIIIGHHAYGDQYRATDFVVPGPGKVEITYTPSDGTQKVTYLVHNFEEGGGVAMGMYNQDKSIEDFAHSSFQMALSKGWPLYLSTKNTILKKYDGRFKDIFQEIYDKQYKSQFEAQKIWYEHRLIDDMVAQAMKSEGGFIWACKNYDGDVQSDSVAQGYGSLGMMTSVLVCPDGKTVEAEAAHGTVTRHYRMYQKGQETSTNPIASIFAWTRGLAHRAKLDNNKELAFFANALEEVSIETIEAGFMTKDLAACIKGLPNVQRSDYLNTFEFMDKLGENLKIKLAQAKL
# KDM4C inh: inhibitors of human demethylase GASC-1 KDM4C | GST-KDM4C 2-372, H3K9me3 peptide, LANCE TR-FRET | actives 0.15% (n = 96,000) | AID 720574 | inhibition, % at 12.5 µM | Q9H3R0;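 active = mean replicate inhibition above about 25%, with at least 55% of replicates also reaching it, limit read from the data, passing the limit was not always enough; inconclusive = only one of those two conditions met; inactive = neither condition met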
#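 System: N-terminal GST-fused human GASC-1 (KDM4C) fragment, residues 2-372; amount: enzyme final amount 10 nM; incubation: reaction 30 min RT, detection step 1 h RT; medium: HEPES buffer, pH 7.5, plus ascorbate; technique: LANCE TR-FRET, Eu antibody, ULight-streptavidin, EDTA, ex 340 nm, em 618/671 nm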
# T cruzi growth-1: inhibitors of T. cruzi proliferation | actives 5.9% (n = 77,000) | inhibition, % at 8.34 µM | T. cruzi beta-gal in NIH3T3, GalScreen luminescence, 90 h;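 active = mean inhibition above about 93%, with at least 55% of replicates each passing it, limit read from the data, passing the limit was not always enough; inconclusive = only one of those two conditions holds; inactive = neither condition holds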
# T cruzi growth-2: Trypanosoma cruzi proliferation inhibition; inhibition, % at 8.35 µM; T. cruzi beta-gal in NIH3T3, GalScreen luminescence, 90 h; shares compounds with T cruzi growth-1; actives 72% (n = 5,600); AID 651739;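 active = mean replicate inhibition above about 95% and at least 55% of replicates individually reaching it, limit read from the data; inconclusive = only one of the two criteria is met; inactive = neither criterion is met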
# T cruzi growth-3: inhibitors of T. cruzi proliferation. shares compounds with T cruzi growth-1. T. cruzi beta-gal in NIH3T3, GalScreen luminescence, 90 h. inhibition, % at 2.09 µM. actives 21% (n = 5,600). AID 651740;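 active = mean inhibition above about 95%, with at least 55% of replicates also reaching it, limit read from the data; inconclusive = meets just one of the two conditions; inactive = meets neither condition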;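 note: plate controls were neutral control median for no effect and positive control median for full effect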
# NIH3T3 tox: cytotoxicity in mouse NIH/3T3 fibroblasts. actives 14% (n = 5,600). shares compounds with T cruzi growth-1. cytotoxicity (signal decrease), % at 8.35 µM. NIH/3T3 viability, CellTiter-Glo ATP luminescence, 90 h;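 active = mean signal decrease across replicates above about 35% based on untreated-well scatter, with enough replicates individually passing, limit read from the data; inconclusive = no rule stated though some were filed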;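 note: 0% = median of neutral control wells and 100% = median of positive control wells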
# 3T3 cytotox 2: NIH/3T3 (mouse) viability loss; shares compounds with T cruzi growth-1; NIH/3T3 viability, CellTiter-Glo ATP luminescence, 90 h; inhibition, % at 24.9 µM; actives 56% (n = 5,600);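 active = mean loss of cell viability signal at or above a set limit, and enough replicates individually reaching it; inconclusive = meets only the mean limit or only the replicate share; inactive = meets neither condition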;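 note: 0% = median of neutral control wells and 100% = median of positive control wells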
# * marks the source's active call; other numbers are inactive results; u = inconclusive; x = not tested or not shown.
SMILES,IDH1 mut inh,KDM4C inh,T cruzi growth-1,T cruzi growth-2,T cruzi growth-3,NIH3T3 tox,3T3 cytotox 2
N#CC(C#N)=Cc1cc(O)c(O)c(O)c1,33*,x,x,x,x,x,x
CN1CCN(CC(=O)Nc2ccc(Br)cc2C(=O)c2ccccc2)CC1,0,x,x,x,x,x,x
COc1ccc(C#Cc2ccc([C@H]3[C@@H](CO)N4CCCCN(C(=O)Cc5ccncc5)C[C@H]34)cc2)cc1,x,0,109*,108*,86,23,106*
O=C(Cc1cccnc1)N1CCCCN2[C@@H](CO)[C@H](c3ccc(C#CC4CC4)cc3)[C@@H]2C1,x,x,108*,100*,51,20,20
CC1=CC(=O)C2=C(C)C[C@H](O)[C@@H]3[C@H](OC(=O)[C@@H]3C)[C@@H]12,0,x,x,x,x,x,x
COc1ccc(C#Cc2ccc([C@H]3[C@@H](CO)N4CCCCN(C(=O)Cc5ccccc5)C[C@H]34)cc2)cc1,x,-2,77,x,x,x,x
OC[C@H]1O[C@@H](Oc2ccc(/C=C/c3cc(O)cc(O)c3)cc2O)[C@H](O)[C@@H](O)[C@@H]1O,3,x,x,x,x,x,x
COc1ccc(C#Cc2ccc([C@@H]3[C@H]4CN(C(=O)Cc5cccnc5)CCCCN4[C@H]3CO)cc2)cc1,x,0,99*,104*,78,22,106*
O=C(Cc1cccnc1)N1CCCCN2[C@H](CO)[C@@H](c3ccc(C#CC4CCCC4)cc3)[C@H]2C1,x,-1,u,80,3,5,104*
O=C(Cc1ccccc1)N1CCCCN2[C@H](C1)[C@@H](c1ccc(C#Cc3ccccc3)cc1)[C@@H]2CO,x,-1,115*,98*,73,u,103*
CCCCn1c(=O)c(C(=O)NCc2ccccn2)c(O)c2ccccc21,1,x,x,x,x,x,x
CC(C)(O)/C=C/C(=O)[C@](C)(O)C1[C@H](O)C[C@@]2(C)[C@@H]3CC=C4C(CC(=O)C(=O)C4(C)C)[C@]3(C)C(=O)C[C@@]12C (stereo not given in full),1,x,x,x,x,x,x
O=C(Cc1cccnc1)N1CCCCN2[C@@H](CO)[C@@H](c3ccc(C#CC4CCCC4)cc3)[C@@H]2C1,x,0,105*,u,-4,7,102*
O=C1CCC2(O)C3Cc4ccc(O)c5c4C2(CCN3CC2CC2)C1O5 (stereo not given),-2,x,x,x,x,x,x
C=C1[C@@H](C)[C@H]2[C@H](Cc3ccccc3)NC(=O)[C@]23OC(=O)/C=C\[C@H](O)CCC[C@@H](C)C/C=C/[C@H]3[C@@H]1O,0,x,x,x,x,x,x
COc1ccc(-c2ccc([C@H]3[C@H]4CN(C(=O)Cc5ccccc5)CCCCN4[C@H]3CO)cc2)cc1,x,-1,74,x,x,x,x
O=C(Cc1ccccn1)N1CCCCN2[C@H](C1)[C@H](c1ccc(-c3ccc(F)cc3)cc1)[C@@H]2CO,x,-2,92,x,x,x,x
COc1ccc(C#Cc2ccc([C@@H]3[C@H]4CN(C(=O)Cc5ccncc5)CCCCN4[C@H]3CO)cc2)cc1,x,0,106*,92,73,28,100*
O=C(Cc1ccccn1)N1CCCCN2[C@@H](CO)[C@@H](c3ccc(-c4ccc(F)cc4)cc3)[C@@H]2C1,x,0,u,73,60,1,41*
Oc1cc2c(cc1O)C1c3ccccc3CNC1CC2 (stereo not given),-10,x,x,x,x,x,x
O=C(Cc1ccncc1)N1CCCCN2[C@H](CO)[C@H](c3ccc(C#CC4(O)CCCC4)cc3)[C@@H]2C1,x,1,93,x,x,x,x
O=C(Cc1cccnc1)N1CCCCN2[C@H](C1)[C@@H](c1ccc(C#CC3CC3)cc1)[C@@H]2CO,x,x,-155,x,x,x,x
O=C(Cn1cc(C(=O)c2ccccc2)c2ccccc21)Nc1ccc(F)cc1,0,x,x,x,x,x,x
C/C=C(/C)C(=O)O[C@H]1C(C)=C2[C@H]([C@@H]1OC(=O)CCCCC)[C@@](C)(OC(C)=O)C[C@H](OC(=O)CCC)[C@@]1(O)[C@H]2OC(=O)[C@@]1(C)O,-2,x,x,x,x,x,x
O=C(Cc1ccccc1)N1CCCCN2[C@H](CO)[C@@H](c3ccc(-c4ccccc4)cc3)[C@@H]2C1,x,-1,31,x,x,x,x
SMILES,IDH1 mut inh,KDM4C inh,T cruzi growth-1,T cruzi growth-2,T cruzi growth-3,NIH3T3 tox,3T3 cytotox 2
C[C@]12CC[C@@H](O)C[C@@H]1CC[C@@H]1[C@@H]2CC[C@]2(C)[C@@H](C(=O)CO)CC[C@@H]12,0,x,x,x,x,x,x
O=C(Cc1ccccn1)N1CCCCN2[C@H](CO)[C@H](c3ccc(-c4ccccc4F)cc3)[C@@H]2C1,x,1,97*,109*,72,-11,-12
COc1cccc(-c2ccc([C@@H]3[C@H]4CN(C(=O)Cc5ccncc5)CCCCN4[C@H]3CO)cc2)c1,x,5,114*,94,26,7,28
COc1ccc(C#Cc2ccc([C@@H]3[C@@H](CO)N4CCCCN(C(=O)Cc5ccncc5)C[C@@H]34)cc2)cc1,x,-1,117*,104*,76,21,102*
O=C(Cc1cccnc1)N1CCCCN2[C@@H](CO)[C@H](c3ccc(C#CC4(O)CCCC4)cc3)[C@@H]2C1,x,1,41,x,x,x,x
Oc1ccc2c3c1OC1c4oc5ccccc5c4CC4(O)C(C2)N(CC2CC2)CCC314 (stereo not given),-3,x,x,x,x,x,x
Clc1ccc(C2=CCCC3CCC2N3)cn1 (stereo not given),0,x,x,x,x,x,x
CN(CC(=O)Nc1ccc(Cl)cc1C(=O)c1ccccc1)S(=O)(=O)c1ccc(Cl)cc1,0,x,x,x,x,x,x
O=C(Cc1ccccc1)N1CCCCN2[C@H](C1)[C@H](c1ccc(C#Cc3ccccc3)cc1)[C@@H]2CO,x,-1,131*,104*,57,33,104*
O=c1c2ccccc2nc(CSc2ncnc3ccccc23)n1-c1ccccc1F,0,x,x,x,x,x,x
O=C(Cc1cccnc1)N1CCCCN2[C@H](CO)[C@@H](c3ccc(C#CC4CC4)cc3)[C@@H]2C1,x,x,48,x,x,x,x
O=C(Cc1ccccn1)N1CCCCN2[C@H](CO)[C@@H](c3ccc(-c4ccccc4F)cc3)[C@@H]2C1,x,-2,25,x,x,x,x
Cc1ccccc1-c1ccc([C@H]2[C@@H](CO)N3CCCCN(C(=O)Cc4ccccn4)C[C@H]23)cc1,x,0,93,x,x,x,x
COc1ccc(-c2ccc([C@@H]3[C@H](CO)N4CCCCN(C(=O)Cc5ccncc5)C[C@@H]34)cc2)cc1,x,0,99*,98*,62,1,29*
COc1ccc(-c2ccc([C@H]3[C@@H](CO)N4CCCCN(C(=O)Cc5ccncc5)C[C@H]34)cc2)cc1,x,-2,88,x,x,x,x
